The source made the active and inactive calls. The rule behind the calls is not given here.
Experiments:
[1] = target: T1, Androgen receptor (Homo sapiens) (UniProt P10275); test: Agonist activity at androgen receptor (unknown origin) expressed in human HepG2 cells assessed as relative luciferase activity at 1 uM by MMTV promoter-driven luciferase reporter gene assay relative to untreated vehicle control; format: cell-based
T1 sequence (whole entry): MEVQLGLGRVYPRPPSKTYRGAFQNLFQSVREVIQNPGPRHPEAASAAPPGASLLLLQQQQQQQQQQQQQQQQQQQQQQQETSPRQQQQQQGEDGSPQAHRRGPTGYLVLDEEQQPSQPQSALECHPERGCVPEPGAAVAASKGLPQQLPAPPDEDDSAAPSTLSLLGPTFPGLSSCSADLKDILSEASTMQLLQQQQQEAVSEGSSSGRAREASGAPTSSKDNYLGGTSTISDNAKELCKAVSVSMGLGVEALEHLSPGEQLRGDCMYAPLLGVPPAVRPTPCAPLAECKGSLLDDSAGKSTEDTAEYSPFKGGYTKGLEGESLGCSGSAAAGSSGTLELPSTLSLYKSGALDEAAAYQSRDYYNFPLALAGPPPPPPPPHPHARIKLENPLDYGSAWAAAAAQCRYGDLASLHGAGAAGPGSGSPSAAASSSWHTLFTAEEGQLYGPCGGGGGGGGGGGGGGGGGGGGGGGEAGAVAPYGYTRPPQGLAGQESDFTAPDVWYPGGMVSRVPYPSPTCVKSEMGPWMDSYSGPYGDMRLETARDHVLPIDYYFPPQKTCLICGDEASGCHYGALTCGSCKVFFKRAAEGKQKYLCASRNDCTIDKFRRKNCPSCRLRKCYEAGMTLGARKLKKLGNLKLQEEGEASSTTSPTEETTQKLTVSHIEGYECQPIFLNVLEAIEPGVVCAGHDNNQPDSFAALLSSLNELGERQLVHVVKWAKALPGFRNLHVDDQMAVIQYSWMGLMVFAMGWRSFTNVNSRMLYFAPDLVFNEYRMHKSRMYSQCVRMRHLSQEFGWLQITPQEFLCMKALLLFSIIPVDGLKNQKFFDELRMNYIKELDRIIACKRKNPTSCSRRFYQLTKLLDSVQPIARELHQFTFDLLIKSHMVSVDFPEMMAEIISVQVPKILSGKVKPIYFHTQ
Method in brief: (§1)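 HepG2 in phenol red-free DMEM with 10% charcoal-stripped FBS, plated in triplicate at 1 × 10^5 cells/well. After 24 h, transfected with 2 µg wild-type AR expression plasmid (pCMV-AR), 6 µg pMMTV-luc reporter and 1 µg β-galactosidase plasmid. Treated 24 h, then lysed. Luciferase normalized to β-gal and expressed relative to DMSO vehicle (=1).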

[2] = target: T2, Glucocorticoid receptor (Homo sapiens) (UniProt P04150); test: Antagonist activity at glucocorticoid receptor (unknown origin) expressed in human HepG2 cells assessed as reduction in dexamethasone-induced response at 1 uM by MMTV promoter-driven luciferase reporter gene assay; format: cell-based; details: in the assay text read “GRE promoter-driven” for “MMTV promoter-driven”
T2 sequence (whole entry): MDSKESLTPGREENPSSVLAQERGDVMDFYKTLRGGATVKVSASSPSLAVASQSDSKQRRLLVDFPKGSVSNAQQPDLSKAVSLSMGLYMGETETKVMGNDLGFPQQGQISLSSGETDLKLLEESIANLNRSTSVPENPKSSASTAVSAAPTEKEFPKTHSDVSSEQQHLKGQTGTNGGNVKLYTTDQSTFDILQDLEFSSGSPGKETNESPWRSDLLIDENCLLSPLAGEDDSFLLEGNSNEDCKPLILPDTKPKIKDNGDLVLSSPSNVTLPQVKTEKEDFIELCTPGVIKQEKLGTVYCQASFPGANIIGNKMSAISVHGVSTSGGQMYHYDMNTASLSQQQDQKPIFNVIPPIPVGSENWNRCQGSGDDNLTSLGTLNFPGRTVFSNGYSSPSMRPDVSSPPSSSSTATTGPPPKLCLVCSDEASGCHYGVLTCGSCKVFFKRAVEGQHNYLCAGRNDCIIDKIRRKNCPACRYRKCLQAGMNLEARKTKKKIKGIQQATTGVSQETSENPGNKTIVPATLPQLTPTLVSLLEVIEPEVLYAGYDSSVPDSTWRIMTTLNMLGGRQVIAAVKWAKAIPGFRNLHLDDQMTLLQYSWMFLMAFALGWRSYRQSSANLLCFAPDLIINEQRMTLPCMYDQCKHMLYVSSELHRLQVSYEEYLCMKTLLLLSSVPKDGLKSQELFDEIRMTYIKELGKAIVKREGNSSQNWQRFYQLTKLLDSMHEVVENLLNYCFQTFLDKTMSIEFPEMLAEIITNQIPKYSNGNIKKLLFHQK
Method in brief: (§2)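 HepG2 in phenol red-free DMEM with charcoal-stripped FBS, triplicate wells. Transfected with 2 µg pCMV-GR, 6 µg pGRE-luc reporter and 1 µg β-gal control. Compound co-treated with 5 nM dexamethasone for 24 h. Luciferase/β-galactosidase ratio expressed relative to dexamethasone alone (=1).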

[3] = target: T1, Androgen receptor (Homo sapiens); test: Agonist activity at androgen receptor (unknown origin) expressed in human HepG2 cells assessed as relative luciferase activity at 100 nM by MMTV promoter-driven luciferase reporter gene assay relative to untreated vehicle control; format: cell-based; method in brief: as §1
[4] = target: T3, Progesterone receptor (Homo sapiens) (UniProt P06401); test: Antagonist activity at progesterone receptor (unknown origin) expressed in human HepG2 cells assessed as reduction in progesterone-induced response at 100 nM by MMTV promoter-driven luciferase reporter gene assay; format: cell-based
T3 sequence (whole entry): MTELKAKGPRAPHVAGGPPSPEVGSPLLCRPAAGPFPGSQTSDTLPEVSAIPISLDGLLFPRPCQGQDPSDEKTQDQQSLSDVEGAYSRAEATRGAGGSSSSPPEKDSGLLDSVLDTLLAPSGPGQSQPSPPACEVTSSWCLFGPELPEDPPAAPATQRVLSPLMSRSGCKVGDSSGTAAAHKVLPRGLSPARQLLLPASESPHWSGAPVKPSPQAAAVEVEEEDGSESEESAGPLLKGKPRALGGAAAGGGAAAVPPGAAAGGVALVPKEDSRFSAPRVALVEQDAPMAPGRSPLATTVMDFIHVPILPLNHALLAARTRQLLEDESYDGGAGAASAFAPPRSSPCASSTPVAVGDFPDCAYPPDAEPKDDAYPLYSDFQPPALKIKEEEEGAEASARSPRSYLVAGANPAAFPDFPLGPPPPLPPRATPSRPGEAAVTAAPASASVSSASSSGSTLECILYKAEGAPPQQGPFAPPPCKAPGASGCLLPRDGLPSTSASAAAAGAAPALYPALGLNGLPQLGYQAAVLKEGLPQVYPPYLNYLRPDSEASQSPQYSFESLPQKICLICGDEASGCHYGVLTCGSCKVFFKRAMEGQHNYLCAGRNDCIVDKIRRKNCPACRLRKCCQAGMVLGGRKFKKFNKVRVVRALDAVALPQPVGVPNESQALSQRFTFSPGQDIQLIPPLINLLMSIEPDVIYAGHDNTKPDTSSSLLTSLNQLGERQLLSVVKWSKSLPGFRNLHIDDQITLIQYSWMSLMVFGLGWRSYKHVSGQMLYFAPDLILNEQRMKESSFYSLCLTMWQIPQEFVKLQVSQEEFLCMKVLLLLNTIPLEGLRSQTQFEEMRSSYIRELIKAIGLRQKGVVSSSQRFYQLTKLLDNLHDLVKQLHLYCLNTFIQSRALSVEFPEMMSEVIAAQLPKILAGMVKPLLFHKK
Method in brief: (§3)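 Triplicate HepG2 wells in phenol red-free, charcoal-stripped serum medium. Cotransfected with 2 µg pCMV-PR, 6 µg pMMTV-luc and 1 µg β-gal plasmid. Compound added with 10 nM progesterone for 24 h. Lysate luminescence normalized to β-galactosidase and expressed relative to progesterone alone (=1).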

[5] = target: T3, Progesterone receptor (Homo sapiens); test: Agonist activity at progesterone receptor (unknown origin) expressed in human HepG2 cells assessed as relative luciferase activity at 20 uM by MMTV promoter-driven luciferase reporter gene assay relative to progesterone; format: cell-based
[6] = target: T3, Progesterone receptor (Homo sapiens); test: Antagonist activity at progesterone receptor (unknown origin) expressed in human HepG2 cells assessed as reduction in progesterone-induced response at 10 uM by MMTV promoter-driven luciferase reporter gene assay; format: cell-based; method in brief: as §3
HepG2 = test: Cytotoxicity against human HepG2 cells; format: cell-based
[7] = target: T3, Progesterone receptor (Homo sapiens); test: Antagonist activity at progesterone receptor (unknown origin) expressed in human HepG2 cells assessed as reduction in progesterone-induced response at 1 uM by MMTV promoter-driven luciferase reporter gene assay; format: cell-based; method in brief: as §3
[8] = target: T2, Glucocorticoid receptor (Homo sapiens); test: Antagonist activity at glucocorticoid receptor (unknown origin) expressed in human HepG2 cells assessed as reduction in dexamethasone-induced response at 100 nM by MMTV promoter-driven luciferase reporter gene assay; format: cell-based; details: in the assay text read “GRE promoter-driven” for “MMTV promoter-driven”; method in brief: as §2
[9] = target: T2, Glucocorticoid receptor (Homo sapiens); test: Antagonist activity at glucocorticoid receptor (unknown origin) expressed in human HepG2 cells assessed as reduction in dexamethasone-induced response at 10 uM by MMTV promoter-driven luciferase reporter gene assay; format: cell-based; details: in the assay text read “GRE promoter-driven” for “MMTV promoter-driven”; method in brief: as §2
[10] = target: T2, Glucocorticoid receptor (Homo sapiens); test: Agonist activity at glucocorticoid receptor (unknown origin) expressed in human HepG2 cells assessed as relative luciferase activity at 20 uM by GRE promoter-driven luciferase reporter gene assay relative to dexamethasone

Compound | Activity [1] | Activity (% of dexamethasone control) [2] | Activity [3] | inhibition [4] | Activity [5] | Activity (% of progesterone control) [6] | Activity (HepG2) | Activity (% of progesterone control) [7] | inhibition [8] | Activity (% of dexamethasone control) [9] | Activity [10]
CC(=O)O[C@@H](C[C@@H](C)C1=C2[C@H](O)[C@H](O)[C@H]3[C@@]4(C)CCC(=O)C(C)(C)[C@@H]4CC[C@]3(C)[C@@]2(C)CC1=O)[C@H]1OC1(C)C | inactive | 56% | inactive | inactive | inactive | 64% | Non-toxic | 71% | inactive | 30% | inactive
C[C@H](C[C@H](O)[C@H]1OC1(C)C)C1=C2C[C@H](O)[C@H]3[C@@]4(C)CCC(=O)C(C)(C)[C@@H]4CC[C@]3(C)[C@@]2(C)CC1 [ALISOL B] | – | – | – | – | – | – | Toxic | – | – | – | –
CC(=O)O[C@@H](C[C@@H](C)C1=C2C[C@H](O)[C@H]3[C@@]4(C)CCC(=O)C(C)(C)[C@@H]4CC[C@]3(C)[C@@]2(C)CC1)[C@@H](O)C(C)(C)O | inactive | 56% | inactive | Active | inactive | 66% | Non-toxic | 82% | Active | 39% | inactive

Reference: ChEMBL document CHEMBL3352219, “Triterpenes from Alisma orientalis act as androgen receptor agonists, progesterone receptor antagonists, and glucocorticoid receptor antagonists” (Bioorg Med Chem Lett, 2014)
